Results on seven compounds are retold here after ChEMBL document CHEMBL2074053, “Modified jatrophane diterpenes as modulators of multidrug resistance from Euphorbia dendroides L” (Bioorg Med Chem, 2003).

Structures are written as SMILES.

Common to all, as to assay type: functional, cell-based
Conditions in all cases: k562/r7, 5 µM

The target in data set [1] is T1, ATP-dependent translocase ABCB1 (Homo sapiens, UniProt P08183). The data set is described as follows: TP_TRANSPORTER: inhibition of Daunomycin efflux (Daunomycin: 10 uM, 13alpha-OH Terracinolide B: 5 uM) in K562/R7 cells. In outline: (§1)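 Cells washed twice in ice-cold PBS and held on ice. Intracellular daunomycin read by flow cytometry. Efflux inhibition is the fluorescence shift relative to 2 µM cyclosporin A as positive control. Duplicates, at least three separate experiments.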

Data set [2] addresses T1, ATP-dependent translocase ABCB1. The data set is described as follows: TP_TRANSPORTER: inhibition of Daunomycin efflux (Daunomycin: 10 uM, 13alpha-OH Terracinolide G: 5 uM) in K562/R7 cells. In outline:
as §1

Data set [3] has the same target. The data set is described as follows: TP_TRANSPORTER: inhibition of Daunomycin efflux (Daunomycin: 10 uM, Terracinolide L: 5 uM) in K562/R7 cells. A digest of the protocol: as §1
The target is the same in data set [4]. The data set is described as follows: TP_TRANSPORTER: inhibition of Daunomycin efflux (Daunomycin: 10 uM, Epiabeodendroidin F: 5 uM) in K562/R7 cells. In outline:
as §1

The target is the same in data set [5]. Kind of data set: TP_TRANSPORTER: inhibition of Daunomycin efflux (Daunomycin: 10 uM, Terracinolide B: 5 uM) in K562/R7 cells. A digest of the protocol: as §1
Data set [6] shares this target. The data set is described as follows: TP_TRANSPORTER: inhibition of Daunomycin efflux (Daunomycin: 10 uM, Terracinolide C: 5 uM) in K562/R7 cells. In outline: as §1
Data set [7] shares this target. The data set is described as follows: TP_TRANSPORTER: inhibition of Daunomycin efflux (Daunomycin: 10 uM, Terracinolide K: 5 uM) in K562/R7 cells. In outline:
as §1

T1 sequence (P08183 whole entry): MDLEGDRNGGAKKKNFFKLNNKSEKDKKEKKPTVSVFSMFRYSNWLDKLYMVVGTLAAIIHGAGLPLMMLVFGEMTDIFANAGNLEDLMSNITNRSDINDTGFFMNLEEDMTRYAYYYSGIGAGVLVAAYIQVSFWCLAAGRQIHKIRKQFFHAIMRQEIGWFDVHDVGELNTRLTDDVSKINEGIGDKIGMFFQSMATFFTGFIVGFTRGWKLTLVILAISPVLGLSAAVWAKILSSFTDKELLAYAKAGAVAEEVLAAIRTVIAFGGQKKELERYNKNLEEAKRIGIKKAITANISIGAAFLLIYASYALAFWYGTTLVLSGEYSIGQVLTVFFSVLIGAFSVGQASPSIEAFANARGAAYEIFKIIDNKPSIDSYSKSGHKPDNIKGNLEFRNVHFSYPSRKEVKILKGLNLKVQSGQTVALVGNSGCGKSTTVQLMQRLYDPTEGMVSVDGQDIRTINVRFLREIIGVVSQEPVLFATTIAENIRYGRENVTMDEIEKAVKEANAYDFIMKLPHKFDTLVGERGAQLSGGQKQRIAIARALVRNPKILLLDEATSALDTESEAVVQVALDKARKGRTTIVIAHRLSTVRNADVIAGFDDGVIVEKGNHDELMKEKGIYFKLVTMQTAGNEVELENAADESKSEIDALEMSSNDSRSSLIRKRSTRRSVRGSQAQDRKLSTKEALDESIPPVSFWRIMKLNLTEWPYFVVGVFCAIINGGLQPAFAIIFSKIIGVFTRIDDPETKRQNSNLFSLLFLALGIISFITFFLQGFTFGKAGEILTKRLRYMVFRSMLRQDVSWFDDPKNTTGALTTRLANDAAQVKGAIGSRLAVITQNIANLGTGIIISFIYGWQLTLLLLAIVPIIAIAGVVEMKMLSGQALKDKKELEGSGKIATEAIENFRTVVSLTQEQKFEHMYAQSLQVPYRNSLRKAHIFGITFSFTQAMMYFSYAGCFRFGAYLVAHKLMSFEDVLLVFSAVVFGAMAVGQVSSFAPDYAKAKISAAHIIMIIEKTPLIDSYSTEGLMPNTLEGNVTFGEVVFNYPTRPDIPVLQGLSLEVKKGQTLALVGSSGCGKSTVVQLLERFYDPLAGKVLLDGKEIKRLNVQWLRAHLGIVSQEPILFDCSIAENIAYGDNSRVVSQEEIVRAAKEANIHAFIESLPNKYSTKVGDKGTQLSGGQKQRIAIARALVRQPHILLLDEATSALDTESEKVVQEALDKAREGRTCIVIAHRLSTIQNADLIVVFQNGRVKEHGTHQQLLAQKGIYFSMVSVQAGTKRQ

`CC(=O)O[C@H]1[C@@H](OC(C)=O)C(C)(C)/C=C/[C@@](C)(O)C(=O)[C@@]2(OC(C)=O)C[C@@](C)(OC(C)=O)[C@H](OC(C)=O)[C@@H]2[C@H]2OC(=O)CC[C@@]2(OC(C)=O)[C@@H]1OC(=O)C(C)C`: the Activity entry in data set [1] is “inhibitor [+]”.

For the compound `CC(=O)O[C@H]1[C@@H](OC(C)=O)C(C)(C)/C=C/[C@@](C)(O)C(=O)[C@@]2(O)C[C@@](C)(OC(C)=O)[C@H](OC(C)=O)[C@@H]2[C@H]2OC(=O)CC[C@@]2(OC(C)=O)[C@@H]1OC(=O)C(C)C`, in data set [2], the Activity result was “inhibitor [+]”.

As for `CC(=O)O[C@H]1[C@@H](OC(C)=O)C(C)(C)/C=C/[C@H](C)C(=O)[C@@]2(OC(C)=O)C[C@@](C)(O)[C@H](OC(C)=O)[C@@H]2[C@H]2OC(=O)CC[C@@]2(OC(=O)C(C)C)[C@@H]1OC(=O)C(C)C`, the Activity entry in data set [3] is “is not an inhibitor [-]”.

Consider `C=C1[C@H](OC(=O)c2ccccc2)[C@@H](OC(C)=O)[C@@H](OC(C)=O)C(C)(C)/C=C/[C@H](C)[C@]2(O)C[C@@](C)(O)[C@H](OC(C)=O)[C@@H](C2=O)[C@H]1OC(=O)C(C)C` [EPIABEODENDROIDIN F], for which the Activity entry in data set [4] was “inhibitor [+]”.

Regarding `CC(=O)O[C@H]1[C@@H](OC(C)=O)C(C)(C)/C=C/[C@H](C)C(=O)[C@@]2(OC(C)=O)C[C@@](C)(OC(C)=O)[C@H](OC(C)=O)[C@@H]2[C@H]2OC(=O)CC[C@@]2(OC(C)=O)[C@H]1OC(=O)C(C)C` [TERRACINOLIDE B], the Activity result in data set [5] is “inhibitor [+]”.

Regarding `CC(=O)O[C@H]1[C@@H](OC(C)=O)C(C)(C)/C=C/[C@H](C)C(=O)[C@@]2(OC(C)=O)C[C@@](C)(OC(C)=O)[C@H](O)[C@@H]2[C@H]2OC(=O)CC[C@@]2(OC(C)=O)[C@@H]1OC(=O)C(C)C` [TERRACINOLIDE C], the Activity entry in data set [6] was “inhibitor [+]”.

In the case of `CC(=O)O[C@H]1[C@@H](OC(C)=O)C(C)(C)/C=C/[C@H](C)C(=O)[C@@]2(OC(C)=O)C[C@@](C)(O)[C@H](OC(C)=O)[C@@H]2[C@H]2OC(=O)CC[C@@]2(OC(C)=O)[C@@H]1OC(=O)C(C)C` [TERRACINOLIDE K], the Activity result in data set [7] was “inhibitor [+]”.
